# Bioassay records as filed in PubChem BioAssay.
# An excerpt weighted towards active compounds, which were near 1.9% of everything screened.
# IMP-1 inh: IMP-1 metallo-beta-lactamase inhibitors, primary screen, biochemical, epi-absorbance readout, Pseudomonas aeruginosa enzyme; metallo-beta-lactamase IMP-1 (Pseudomonas aeruginosa); purified IMP-1, nitrocefin hydrolysis, epi-absorbance fluorescence; inhibition, % at 5.6 µM; hit rate 0.45% among 290,000;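 active = inhibition above the mean plus 3 SD of all compounds in the same screening run, cut at about 4.5% in these data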
#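 System: purified recombinant IMP-1 beta-lactamase. Medium: Zinc- and detergent-supplemented HEPES buffer, pH 7.1. Compound: one 5.6 µM dose […]. Schedule: 15 min preincubation plus 25 min reaction at 25 °C. Technique: Epi-absorbance fluorescence, 480 nm excitation, 530 nm emission.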
# VIM-2 inhibitor: VIM-2 metallo-beta-lactamase inhibitors, primary screen, biochemical, epi-absorbance readout, Pseudomonas aeruginosa enzyme | purified VIM-2, nitrocefin hydrolysis, epi-absorbance fluorescence | inhibition, % at 5.6 µM | hit rate 0.89% among 290,000 | AID 1527, 2009;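 active = inhibition above the mean of all tested compounds plus 3 SD, cutoff set per screening run, cut at about 7.5% in these data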;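 also: red hydrolysis product quenches plate fluorescence so inhibitors raise well fluorescence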
# NadD block: inhibitors of S. aureus NadD, primary screen, biochemical, colorimetric, uHTS. hit rate 0.78% among 360,000. purified NadD enzyme, colorimetric absorbance read-out. inhibition, % at 20 µM. Nicotinate-nucleotide adenylyltransferase NadD (Staphylococcus aureus N315). AID 602399, 2012; in the data active = inhibition above about 26%
# HCV core dimer: inhibitors of HCV core protein dimerization, primary screen, biochemical, TR-FRET, high-throughput; TR-FRET GST/Flag-core106 dimerization, 1536-well; inhibition, % at 5 µM; hit rate 0.33% among 300,000; AID 1899, 2009;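 active = inhibition above the mean of all tested compounds plus 3 SD, set per screening campaign, cut at about 45% in these data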
#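 Assay system: tagged HCV core106 pair (GST and Flag); medium: KF-containing HEPES buffer, pH 7.45, DTT, CHAPS, BSA; also added: Eu donor and XL665 acceptor anti-tag antibodies; dosing: 5 µM single dose; timing: compound-protein-antibody incubation 4 h at 22.5 °C; signal: TR-FRET 671 and 617 nm emission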
# Numbers stand for hits; n = inactive; x = not tested or not shown.
SMILES,IMP-1 inh,VIM-2 inhibitor,NadD block,HCV core dimer
Cc1cccc2c1NC(=O)C21N2CCCC2C(C(=O)c2ccc3ccccc3c2)C12C(=O)Nc1ccccc12 (stereo not drawn),n,n,x,n
COc1ccc(-c2csc(NC3CCCCC3)n2)c(OC)c1,8.0,n,n,n
CN(C)CCNC(=O)c1sc2nc(-c3ccccc3)cc(C(F)(F)F)c2c1N,n,12,n,n
CCOC(=O)c1ccc2c(c1)C1C=CCC1C(C(=O)O)N2 (stereo not drawn),n,n,x,88
CCc1ccc(-c2cc(C(=O)Nc3c(C)n(C)n(-c4ccccc4)c3=O)c3ccccc3n2)s1,n,n,n,n
CCOc1ccc(/C=N/Nc2nc(C)cs2)c(O)c1,n,n,n,x
CCc1ccccc1N=C1S/C(=C/c2ccccc2OCC(=O)N2CCOCC2)C(=O)N1C,n,n,n,n
C/C=C(\C)C(=O)Nc1cccc(C2=NOC3(C2)C[C@@H](C(N)=O)N(C(=O)c2cc([N+](=O)[O-])cc([N+](=O)[O-])c2C)C3)c1 (stereo partly drawn),x,x,n,n
CCC1=NN2C(=N)/C(=C\c3ccc(OCc4cc(=O)n5nc(CC)sc5n4)c(OC)c3)C(=O)N=C2S1,n,n,44,x
O=C1CC2(CCN(C(=O)c3ccc(Br)cc3)CC2)Oc2ccccc21,x,x,n,n
COC(=O)c1sccc1NC(=O)C1CC2CCC1C2 (stereo not drawn),48,n,n,n
O=C(Cc1csc(Nc2nc(=S)[nH]c3ccccc23)n1)NCc1ccccc1Cl,n,n,n,n
CC(C)CCNC(=O)NC(=O)COc1ccccc1C#N,5.4,n,n,n
CCN(C(=O)CN1C(=O)S/C(=C\C=C\c2ccccc2)C1=O)C1CCS(=O)(=O)C1 (stereo not drawn),n,n,n,46
CC(C)Cc1nnc(NC(=O)Cc2cccs2)s1,n,n,n,67
Cc1ccc(-c2nc3c(c(SCC(=O)N4CCOCC4)n2)Cc2c(CO)cnc(C)c2O3)cc1,8.9,n,n,n
CCOC(=O)C1=C(O)C(=O)N(c2ccc(S(N)(=O)=O)cc2)C1c1ccc(Br)cc1 (stereo not drawn),n,n,n,n
COc1cc(N2CCC(O)CC2)ccc1Nc1nnc(Cl)c(Nc2ccccc2S(C)(=O)=O)n1,x,x,n,x
Cc1cc(-c2csc(NCc3ccccc3)n2)c(C)n1C,n,n,42.4,x
O=[N+]([O-])c1ccc(/C=C/C2=NN(c3ccccc3)C(c3ccco3)C2)o1 (stereo not drawn),5.5,n,n,x
COCCCN1C(=O)C(CC(=O)NC2CCCC2)CC(C(=O)N(C(C)C)C(C)C)=C1C (stereo not drawn),x,x,n,x
COc1ccc(CCN2CC(C(=O)NC3CCCCC3)CC2=O)cc1OC (stereo not drawn),n,n,n,n
COC(=O)c1ccc2nc(C)cc(Nc3ccc(N(C)C)cc3)c2c1,n,8.3,n,n
Cn1c(CNC(=O)c2ccccc2F)nnc1SCC(=O)c1ccccc1,n,n,n,n
Cc1ccsc1C(=O)OCC(=O)NC1CCCCC1,x,x,n,x
SMILES,IMP-1 inh,VIM-2 inhibitor,NadD block,HCV core dimer
COC(=O)c1cc2occc2n1Cc1nc(-c2ccc(Cl)cc2)oc1C,n,n,n,n
CCOc1cc(/C=C2\C(=N)N3N=C(S(C)(=O)=O)SC3=NC2=O)ccc1OCCOc1cccc(OC)c1,n,n,31,n
Cc1nc(SCc2nc3ccccc3[nH]2)c2oc3ccccc3c2n1,n,13,n,n
NC(=O)c1c(NC(=O)CN2CCN(S(=O)(=O)c3ccccc3)CC2)sc2c1CCC2,x,x,n,48
COCCn1c(SCC(=O)N2CCCCC2)nc2c(c1=O)SC(C)C2 (stereo not drawn),n,n,n,n
CCOc1cc(/C=C2\CCC/C(=C\c3cc(Cl)c(O)c(OCC)c3)C2=O)cc(Cl)c1O,n,n,46.1,n
CC(=O)c1ccc(Nc2cc(C)nc3c(C)cc(C)cc23)cc1,n,8.0,n,n
Cc1oc(C)c2c(=O)ccc3c(c12)OC(N)=C(C#N)C3c1ccc(F)cc1 (stereo not drawn),n,n,n,46.1
COc1ccc(C2Nc3cccc4cccc(c34)N2)cc1Br,n,n,49.2,n
CSc1nc(N)nc(SCC(=O)c2ccc(C)cc2)c1C#N,n,n,n,47.5
CN1C[C@@H]2C(c3ccc(Cl)nc3)C3(c4ccc(C#N)cc4)CC2(C3)[C@H]1c1ccccc1 (stereo partly drawn),x,x,n,n
CCOC(=O)c1cc(-c2ccc(/C=C3/C(=O)N(c4ccc(C(=O)O)cc4)N=C3C)o2)ccc1Cl,n,n,n,n
COc1ccc(Cl)cc1C(=O)OCC(=O)NC(=O)c1cccn1C,n,11.3,n,n
O=C(O)CC/C(=C\c1ccc(Cl)c([N+](=O)[O-])c1)c1nc2ccccc2s1,n,9.2,n,n
CN(CCCn1ccc(N)nc1=O)Cc1ccco1,x,x,n,x
O=C1CCC(C(=O)N2CCCC2)CN1Cc1cccc(C(F)(F)F)c1 (stereo not drawn),n,n,n,n
COc1ccc(N2CCN(C(=O)Cc3coc4cc(C)ccc34)CC2)cc1,n,n,n,n
COc1ccc(S(=O)(=O)N(C)C(C)CCc2ccco2)cc1 (stereo not drawn),4.9,n,n,n
COc1ccc(-c2nn(-c3ccccc3)cc2/C=C(\C#N)S(=O)(=O)c2ccccc2)cc1OC,n,n,n,n
C[n+]1ccccc1/C=C/c1cc(Br)ccc1O,16,n,n,n
COc1ccc2oc(C(=O)NC(C)c3ccccn3)c(C)c2c1 (stereo not drawn),x,x,n,x
Cc1ccc([N+](=O)[O-])cc1-c1[nH]c(-c2ccc(O)c(O)c2)nc1-c1ccccc1,n,n,31,n
CCCn1c2ccccc2c2cnn(CC(=O)N3CCN(C4CCCCC4)CC3)c(=O)c21,n,7.8,n,n
COc1ccccc1C(=O)Nc1ccnn1C1CCN(Cc2ncc[nH]2)CC1,n,n,n,n
Cc1cc(C(=O)OCC(=O)Nc2sc3c(c2C#N)CCC(C)C3)c2ccccc2n1 (stereo not drawn),n,n,n,53
SMILES,IMP-1 inh,VIM-2 inhibitor,NadD block,HCV core dimer
CC(C)(C)Cc1nnc(NC(=O)Cc2cccs2)s1,n,n,n,51
CCOC(=O)N(Cc1ccccc1)Cc1ccc(C(=O)N[C@@H](Cc2ccccc2)C(=O)O)cc1,x,x,n,n
O=C(Cc1cccs1)Nc1nnc(-c2ccncc2)s1,n,n,n,n
CCc1nn2c(=O)cc(COc3ccc(/C=C4\C(=N)N5N=C(CC(C)C)SC5=NC4=O)cc3)nc2s1,n,n,x,n
Cc1sc2ncnc(-n3cnc4ccccc43)c2c1C,7.3,n,n,n
CSc1nc2nccc(-c3ccc(-c4ccccc4)cc3)n2n1,n,n,n,n
COc1ccc(C(CNC(=O)c2ccc(-c3nc4ccccc4s3)o2)N2CCCC2)cc1 (stereo not drawn),x,x,n,x
